Test results published in ChEMBL document CHEMBL2146414, “Lignan derivatives from Krameria lappacea roots inhibit acute inflammation in vivo and pro-inflammatory mediators in vitro” (J Nat Prod, 2011).
Active and inactive are the calls of the source. The calls are words filed in the database; no cut-off is given here.

Columns and labels:
[1] = tested on: Radical scavenging activity; test: Antioxidant activity assessed as DPPH free radical scavenging activity after 30 mins by spectrophotometry; assay type: functional
[2] = tested on: Mus musculus; test: Antiinflammatory effect in CD1 mouse ear dermatitis model assessed as reduction in leukocyte infiltration-based myeloperoxidase at 0.4 umol administered topically per cm'2 of ear measured after 6 hrs post dermatitis induction relative to control; assay type: functional, organism-based
Summary of the method: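 CD-1 mice, croton oil 80 μg in acetone on right ear with topical test substance; ear punch (6 mm) homogenized in 0.1 M sodium acetate pH 4.2 with 0.1% HTAB, centrifuged 15000g 5 min; supernatant myeloperoxidase measured with TMB (2.83 mM) and 0.7 mM H2O2, 5 min at 25 °C, stopped with acetic acid, A620; duplicates; units = nM TMB oxidized/min.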

[3] = tested on: Mus musculus; test: Antiinflammatory effect in CD1 mouse ear dermatitis model assessed as reduction in cellular changes at 0.4 umol administered topically per cm'2 of ear measured after 6 hrs post dermatitis induction relative to control; assay type: functional, organism-based
Summary of the method: (§1)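 Male CD-1 mice (28–32 g) anesthetized with ketamine 145 mg/kg ip; right ear (about 1 cm2) given 80 μg croton oil in 15 μL acetone with test substance co-applied in acetone; controls irritant only; left ear untreated. Ears fixed in 10% formalin, paraffin-embedded, 10 μm sections stained hematoxylin-eosin or Giemsa, examined by light microscopy at set times after induction.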

[4] = tested on: Mus musculus; test: Antiinflammatory effect in CD1 mouse ear dermatitis model assessed as preservance of mast cell degranulation at 0.4 umol administered topically per cm'2 of ear measured after 6 hrs post dermatitis induction relative to control; assay type: functional, organism-based; summary of the method: as §1
[5] = tested on: Mus musculus; test: Antiinflammatory effect in CD1 mouse ear dermatitis model assessed as reduction in vascular changes at 0.4 umol administered topically per cm'2 of ear measured after 6 hrs post dermatitis induction relative to control; assay type: functional, organism-based; summary of the method: as §1
[6] = tested on: Mus musculus; test: Antiinflammatory effect in CD1 mouse ear dermatitis model assessed as reduction in mast cell degranulation at 0.4 umol administered topically per cm'2 of ear measured after 6 hrs post dermatitis induction relative to control; assay type: functional, organism-based; summary of the method: as §1

| SMILES | IC50 [1] | IC50 ([1]; read-out: IC50) [µM] | inhibition [2] | inhibition [3] | inhibition [4] | inhibition [5] | inhibition [6] |
| --- | --- | --- | --- | --- | --- | --- | --- |
| C/C=C/c1ccc2oc(-c3ccc(OC)cc3O)cc2c1 [RATANIAPHENOL I] | Dose-dependent effect | 24.2 |  |  |  |  |  |
| C/C=C/c1ccc2oc(-c3ccc(O)cc3OC)cc2c1 [RATANIAPHENOL III] | Dose-dependent effect | 36.3 |  |  |  |  |  |
| C/C=C/c1ccc2oc(-c3ccc(O)cc3O)cc2c1 | Dose-dependent effect | 22.1 |  |  |  |  |  |
| COc1cc(O)ccc1-c1cc2cc(CCCO)ccc2o1 | Dose-dependent effect | 37.7 |  |  |  |  |  |
| C/C=C/c1ccc2c(c1)[C@@H](C)[C@H](c1ccc(O)cc1)O2 |  |  | Active | Active | Active | Active | Active |
| COc1ccc(-c2cc3cc(CCCO)ccc3o2)c(O)c1 | Dose-dependent effect | 42.3 | Active | Active | Active | Active | Active |
